ChEMBL document CHEMBL4765366, “Targeting fungal virulence factor by small molecules: Structure-based discovery of novel secreted aspartic protease 2 (SAP2) inhibitors” (Eur J Med Chem, 2020)
pIC50: −log10 of the molar value. Activity calls are given as the source filed them. The calls are words filed in the database; no cut-off is given here.

Key:
[1] = Inhibition of recombinant Candida albicans SAP2 using Dabcyl-Arg-Lys-Pro-Ala-Leu-Phe-Phe-Arg-Leu-Glu (EDANS)-Arg-OH as substrate incubated for 30 mins followed by substrate addition and measured after 30 mins by spectrophotometry
[2] = system: Candida albicans; assay: Inhibition of recombinant Candida albicans SAP2 at 100 uM using Dabcyl-Arg-Lys-Pro-Ala-Leu-Phe-Phe-Arg-Leu-Glu (EDANS)-Arg-OH as substrate incubated for 30 mins followed by substrate addition and measured after 30 mins by spectrophotometry relative to control; settings: time 60.0 min
Method in brief: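 FRET assay with purified expressed C. albicans SAP2 in 50 mM sodium citrate, 50 mM NaCl, pH 4.5. Compound (diluted in DMSO) was preincubated with enzyme 30 min before adding the Dabcyl/EDANS peptide substrate (18.75 μM solution in DMSO). Reaction ran 30 min at 30 °C, then fluorescence was read at ex 340, em 485 nm. Pepstatin A was the positive control.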

[3] = system: Candida albicans; assay: Antifungal activity against azole resistant Candida albicans 0304103 infected in ICR mouse assessed as reduction in fungal burden in kidney at 10 mg/kg, ip administered for 4 days; format: functional, organism-based; settings: time 4.0 day
Method in brief: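 Female ICR mice (20–25 g) were immunosuppressed with cyclophosphamide, 100 mg/kg ip in saline. After 24 h they were infected iv with 0.2 mL of 1×10^5 CFU/mL cells. Starting 24 h after infection, mice (4 per group) received the drug ip once daily for four days; controls received saline or fluconazole 10 mg/kg. Kidneys were homogenized and plated on YPD at 30°C for log10 CFU.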

[4] = system: Candida albicans; assay: Antibiofilm activity against azole resistant Candida albicans 0304103 assessed as inhibition of biofilm formation incubated for 24 hrs by XTT-dye based assay; format: functional, organism-based; settings: dose 4-64 µg/ml
Method in brief: (§1)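 Cell suspensions (1.0 × 10^5 CFU/mL) were adhered for 90 min at 37°C, then rinsed three times with PBS. Compounds were added at a range of concentrations from 2 mg/mL DMSO stocks, with fluconazole as the positive control. Plates were cultured 24 h at 37°C, and biofilm was measured semi-quantitatively by XTT reduction.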

[5] = system: Candida tropicalis; assay: Antibiofilm activity against azole resistant Candida tropicalis 10186 assessed as inhibition of biofilm formation incubated for 24 hrs by XTT-dye based assay; format: functional, organism-based; settings: dose 4-64 µg/ml; method in brief: as §1
[6] = system: Candida albicans; assay: Antibiofilm activity against azole resistant Candida albicans 0304103 assessed as inhibition of biofilm formation at 64 ug/ml incubated for 24 hrs by XTT-dye based assay relative to control; format: functional; method in brief: as §1
[7] = system: Candida albicans; assay: Downregulation of SAP2 in azole resistant Candida albicans 0304103 at 64 ug/ml by qRT-PCR analysis; format: functional; settings: dose 64.0 µg/ml
[8] = system: Candida tropicalis; assay: Antibiofilm activity against azole resistant Candida tropicalis 10186 assessed as inhibition of biofilm formation at 64 ug/ml incubated for 24 hrs by XTT-dye based assay relative to control; format: functional; method in brief: as §1

SMILES	pIC50 [1]	inhibition [2] [%]	further results
O=C(O)COc1ccc(/C=C2\C(=O)N(c3ccccc3)N=C2c2ccccc2)c(OCC(=O)O)c1	5.00	99	–
O=C(O)COc1ccc(/C=C2\C(=O)N(c3ccc(F)cc3F)N=C2c2ccccc2)c(OCC(=O)O)c1	4.49	86	–
COc1ccc(N2N=C(c3ccccc3)/C(=C/c3ccc(OCC(=O)O)cc3)C2=O)cc1	4.69	95	–
O=C(O)COc1ccccc1/C=C1\C(=O)N(c2cccc(Cl)c2)N=C1c1ccccc1	4.26	70	–
O=C1/C(=C\c2ccc(Br)cc2)C(c2ccccc2)=NN1c1ccccc1	–	10	–
OC(Cn1cncn1)(Cn1cncn1)c1ccc(F)cc1F	–	–	Activity [3]: Active
CCn1cc(/C=C(\NC(=O)c2ccccc2OC)C(=O)NCCO)c2ccccc21	4.34	–	–
Cc1ccc(-c2ccc3c(c2)N(Cc2ccc(C#N)cc2)C(=O)/C3=C/c2ccc(OCC(=O)O)cc2OCC(=O)O)cc1	–	100	inhibition [4]: Dose-dependent effect; inhibition [5]: Dose-dependent effect; inhibition at 64 µg/mL [6]: > 50%; Activity [7]: Active
Cc1ccc(-c2ccc3c(c2)N(Cc2ccc(C(F)(F)F)cc2)C(=O)/C3=C/c2ccc(OCC(=O)O)cc2OCC(=O)O)cc1	–	100	inhibition [4]: Dose-dependent effect; inhibition [5]: Dose-dependent effect; inhibition at 64 µg/mL [8]: > 50%; Activity [7]: Active
O=C(O)COc1ccc(/C=C2\C(=O)N(c3cccc(Cl)c3)N=C2c2ccccc2)cc1OCC(=O)O	4.64	82	–
O=C(O)COc1ccc(/C=C2\C(=O)N(c3ccc(F)cc3)N=C2c2ccccc2)cc1OCC(=O)O	4.47	83	–
CN(C)c1ccc(/C=C2\C(=O)N(c3ccccc3)N=C2c2ccccc2)cc1	–	11	–
O=C(O)COc1ccccc1/C=C1\C(=O)N(c2ccccc2)N=C1c1ccccc1	4.21	68	–
CC(=O)c1ccc(CN2C(=O)/C(=C/c3ccc(OCC(=O)O)cc3OCC(=O)O)c3ccc(-c4ccc(C)cc4)cc32)cc1	–	90	Activity [7]: Active
O=C(O)COc1ccc(/C=C2\C(=O)N(c3ccc(Cl)cc3)N=C2c2ccccc2)c(OCC(=O)O)c1	4.97	99	–
CCOc1ccc(/C=C2\C(=O)N(c3ccccc3)N=C2c2ccccc2)cc1	–	5	–
O=C(O)COc1ccc(/C=C2\C(=O)N(c3ccc(F)cc3)N=C2c2ccccc2)c(OCC(=O)O)c1	4.75	93	–
O=C(O)COc1ccc(/C=C2\C(=O)N(c3ccc(Cl)cc3)N=C2c2ccccc2)cc1	4.89	96	–
Cc1ccc(-c2ccc3c(c2)N(Cc2ccc(F)cc2)C(=O)/C3=C/c2ccc(OCC(=O)O)cc2OCC(=O)O)cc1	–	58	–
O=C(O)COc1ccccc1/C=C1\C(=O)N(c2ccc(F)cc2)N=C1c1ccccc1	–	46	–
O=C(O)COc1ccc(/C=C2\C(=O)N(c3ccccc3)N=C2c2ccccc2)cc1	4.74	94	–
Cc1ccc(N2N=C(c3ccccc3)/C(=C/c3ccc(OCC(=O)O)c(OCC(=O)O)c3)C2=O)cc1	4.65	85	–

SMILES	pIC50 [1]	inhibition [2] [%]	further results
Cc1ccc(-c2ccc3c(c2)N(Cc2ccc(S(C)(=O)=O)cc2)C(=O)/C3=C/c2ccc(OCC(=O)O)cc2OCC(=O)O)cc1	–	100	inhibition [4]: Dose-dependent effect; inhibition [5]: Dose-dependent effect
Cc1ccc(N2N=C(c3ccccc3)/C(=C/c3ccc(OCC(=O)O)cc3)C2=O)cc1	4.67	93	–
COc1ccc(N2N=C(c3ccccc3)/C(=C/c3ccccc3OCC(=O)O)C2=O)cc1	4.15	64	–
CCc1ccc(/C=C2\C(=O)N(c3ccccc3)N=C2c2ccccc2)cc1	–	7	–
COc1cc([C@H]2C(C(=O)c3ccc([N+](=O)[O-])cc3)=C(O)C(=O)N2CCCCCC(=O)O)ccc1O	4.19	–	–
Cc1ccc(CN2C(=O)C(=Cc3ccc(OCC(=O)O)cc3OCC(=O)O)C(=O)N2Cc2ccc(C)cc2)cc1	4.76	94	–
Cc1ccc(CN2C(=O)/C(=C\c3ccc(OCC(=O)O)cc3OCC(=O)O)N(Cc3ccc(C)cc3)C2=O)cc1	4.62	91	–
O=C(O)COc1ccc(/C=C2\C(=O)N(c3ccc(F)cc3)N=C2c2ccccc2)cc1	4.40	71	–
O=C1/C(=C\c2ccc(O)cc2)C(c2ccccc2)=NN1c1ccccc1	–	12	–
Cc1ccc(-c2ccc3c(c2)N(Cc2ccc(Cl)cc2)C(=O)/C3=C/c2ccc(OCC(=O)O)cc2OCC(=O)O)cc1	–	100	inhibition [4]: Dose-dependent effect; inhibition [5]: Dose-dependent effect; inhibition at 64 µg/mL [6]: > 50%; inhibition at 64 µg/mL [8]: > 50%; Activity [7]: Active
O=C(O)COc1ccc(/C=C2\C(=O)N(c3cccc(Cl)c3)N=C2c2ccccc2)c(OCC(=O)O)c1	4.94	99	–
O=C(O)COc1ccc(/C=C2\C(=O)N(c3ccccc3)N=C2c2ccccc2)cc1OCC(=O)O	4.73	86	–
CC(C)CC(=O)N[C@H](C(=O)N[C@H](C(=O)N[C@@H](CC(C)C)[C@@H](O)CC(=O)N[C@@H](C)C(=O)N[C@@H](CC(C)C)[C@@H](O)CC(=O)O)C(C)C)C(C)C [PEPSTATIN]	7.66	100	–
COc1ccc(N2N=C(c3ccccc3)/C(=C/c3ccc(OCC(=O)O)cc3OCC(=O)O)C2=O)cc1	4.80	94	–
COc1ccc(N2N=C(c3ccccc3)/C(=C/c3ccc(OCC(=O)O)c(OCC(=O)O)c3)C2=O)cc1	4.67	88	–
Cc1ccc(N2N=C(c3ccccc3)/C(=C/c3ccccc3OCC(=O)O)C2=O)cc1	4.14	63	–
O=C(O)COc1ccc(/C=C2\C(=O)N(c3cccc(Cl)c3)N=C2c2ccccc2)cc1	4.58	90	–
O=C(O)COc1ccccc1/C=C1\C(=O)N(c2ccc(Cl)cc2)N=C1c1ccccc1	4.12	60	–
O=C(O)COc1ccc(/C=C2\C(=O)N(c3ccc(Cl)cc3)N=C2c2ccccc2)cc1OCC(=O)O	4.33	70	–
Cc1ccc(N2N=C(c3ccccc3)/C(=C/c3ccc(OCC(=O)O)cc3OCC(=O)O)C2=O)cc1	4.87	99	–
COc1ccc(CN2C(=O)/C(=C/c3ccc(OCC(=O)O)cc3OCC(=O)O)c3ccc(-c4ccc(C)cc4)cc32)cc1	–	29	–
